From ChEMBL document CHEMBL1140384, “Synthesis and structure-activity relationships of suramin-derived P2Y11 receptor antagonists with nanomolar potency” (J Med Chem, 2005)
pKi: −log10 of the molar value.

Legend:
[1] = target: T1, P2Y purinoceptor 11 (Homo sapiens, UniProt Q96G91); assay: Inhibitory concentration against P2Y purinoceptor 11 expressed in 1321N1 astrocytoma cells; n=7; format: cell-based
T1 sequence (Q96G91 whole entry): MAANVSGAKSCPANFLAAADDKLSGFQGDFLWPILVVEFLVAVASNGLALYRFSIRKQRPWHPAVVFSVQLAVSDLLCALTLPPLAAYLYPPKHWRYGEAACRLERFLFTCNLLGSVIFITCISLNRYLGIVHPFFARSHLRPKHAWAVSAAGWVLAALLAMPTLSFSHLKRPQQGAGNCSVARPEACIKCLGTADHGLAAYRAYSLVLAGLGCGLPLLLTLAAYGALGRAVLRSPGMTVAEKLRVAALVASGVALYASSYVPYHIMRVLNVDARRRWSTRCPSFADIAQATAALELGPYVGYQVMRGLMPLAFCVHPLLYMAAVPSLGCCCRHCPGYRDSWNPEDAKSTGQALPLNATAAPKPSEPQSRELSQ
Method in brief: (§1)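 Human P2Y11 stably expressed in 1321N1 astrocytoma cells (G418 selection), loaded with Oregon Green 488 BAPTA-1/AM (3 µM, 60 min, 25 °C) in Krebs-HEPES. Compound preincubated 30 min at 37 °C before injection of 1 µM ATPγS. Ca2+ fluorescence read at ex 485/em 520 nm for 30 s. IC50 from concentration-inhibition curves; independent experiments each run in triplicate.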

[2] = target: T2, P2Y purinoceptor 11 (Homo sapiens) (UniProt Q96G91); assay: Percent inhibition of agonist-induced calcium mobilization at P2Y purinoceptor 11 recombinantly expressed in human 1321N1 astrocytoma cells at 100 uM dose
T2 sequence (whole entry): T1 sequence (Q96G91 whole entry)

[3] = target: P2Y purinoceptor 1 (Homo sapiens, UniProt P47900); assay: Percent inhibition of agonist-induced calcium mobilization at P2Y purinoceptor 1 recombinantly expressed in human HEK293 cells at 100 uM dose; format: functional, cell-based; details: in the assay text read “native in” for “recombinantly expressed in”
Chain of P2Y purinoceptor 1 (P47900 whole entry): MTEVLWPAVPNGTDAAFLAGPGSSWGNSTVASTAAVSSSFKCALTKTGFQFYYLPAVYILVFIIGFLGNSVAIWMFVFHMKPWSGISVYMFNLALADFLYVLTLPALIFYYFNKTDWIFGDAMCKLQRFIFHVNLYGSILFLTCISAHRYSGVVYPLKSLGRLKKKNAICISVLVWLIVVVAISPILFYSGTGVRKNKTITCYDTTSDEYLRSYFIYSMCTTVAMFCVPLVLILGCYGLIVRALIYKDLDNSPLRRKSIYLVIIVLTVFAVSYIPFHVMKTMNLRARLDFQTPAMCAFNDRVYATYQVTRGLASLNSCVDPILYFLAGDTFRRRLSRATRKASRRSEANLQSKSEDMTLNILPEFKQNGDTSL
Method in brief: (§2)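 Single 100 µM antagonist dose, preincubated 30 min at 37 °C, in a Ca2+ fluorescence assay (Oregon Green 488 BAPTA-1/AM). Agonists: 31.6 nM 2-MeSADP for native P2Y1 and 3.16 µM UTP for native P2Y2, both in HEK293 cells; 1 µM ATPγS for recombinant P2Y11 in 1321N1 cells. Response expressed as % of agonist control; mean ± SEM, n ≥ 3.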

[4] = target: T2, P2Y purinoceptor 11 (Homo sapiens); assay: Relative potency was measured against P2Y purinoceptor 11; format: functional
[5] = target: P2Y purinoceptor 2 (Homo sapiens, UniProt P41231); assay: Percent inhibition of agonist-induced calcium mobilization at P2Y purinoceptor 2 recombinantly expressed in human HEK293 cells at 100 uM dose; format: functional, cell-based; details: in the assay text read “native in” for “recombinantly expressed in”; method in brief: as §2
Chain of P2Y purinoceptor 2 (P41231 whole entry): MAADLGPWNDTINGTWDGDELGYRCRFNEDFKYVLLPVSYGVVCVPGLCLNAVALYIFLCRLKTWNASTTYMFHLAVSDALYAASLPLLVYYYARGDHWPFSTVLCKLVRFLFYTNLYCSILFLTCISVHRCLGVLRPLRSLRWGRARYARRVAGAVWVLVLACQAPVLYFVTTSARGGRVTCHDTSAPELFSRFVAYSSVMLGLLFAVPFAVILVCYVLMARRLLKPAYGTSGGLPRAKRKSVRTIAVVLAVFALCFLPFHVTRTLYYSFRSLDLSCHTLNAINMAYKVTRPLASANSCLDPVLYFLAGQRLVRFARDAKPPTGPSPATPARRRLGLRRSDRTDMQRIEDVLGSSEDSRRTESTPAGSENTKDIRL

[6] = target: T1, P2Y purinoceptor 11; assay: Inhibitory concentration against P2Y purinoceptor 11 expressed in 1321N1 astrocytoma cells; n=3; format: cell-based; method in brief: as §1
[7] = target: T1, P2Y purinoceptor 11; assay: Inhibitory concentration against P2Y purinoceptor 11 expressed in 1321N1 astrocytoma cells; n=6; format: cell-based; method in brief: as §1
[8] = target: T1, P2Y purinoceptor 11; assay: Inhibitory concentration against P2Y purinoceptor 11 expressed in 1321N1 astrocytoma cells; n=4; format: cell-based; method in brief: as §1

| pKi [1] | inhibition [2] [%] | inhibition [3] [%] | Rel potency [4] | inhibition [5] [%] | pKi [6] | pKi [7] | pKi [8] | SMILES |
| --- | --- | --- | --- | --- | --- | --- | --- | --- |
| 6.97 | 93 | 40.6 | 42 | 55.2 |  |  |  | O=C(Nc1cccc(C(=O)Nc2cc(C(=O)Nc3ccc(S(=O)(=O)O)c4cc(S(=O)(=O)O)cc(S(=O)(=O)O)c34)ccc2Cl)c1)Nc1cccc(C(=O)Nc2cc(C(=O)Nc3ccc(S(=O)(=O)O)c4cc(S(=O)(=O)O)cc(S(=O)(=O)O)c34)ccc2Cl)c1 |
|  | 79.9 | 75.1 | 15 | 73.2 | 6.52 |  |  | O=C(Nc1cccc(C(=O)Nc2cc(C(=O)Nc3ccc(S(=O)(=O)O)c4cc(S(=O)(=O)O)cc(S(=O)(=O)O)c34)ccc2-c2ccccc2)c1)Nc1cccc(C(=O)Nc2cc(C(=O)Nc3ccc(S(=O)(=O)O)c4cc(S(=O)(=O)O)cc(S(=O)(=O)O)c34)ccc2-c2ccccc2)c1 |
|  | 93.7 | 54.5 | 15 | 50.5 |  | 6.52 |  | Cc1ccc(C(=O)Nc2ccc(S(=O)(=O)O)c3cc(S(=O)(=O)O)cc(S(=O)(=O)O)c23)cc1NC(=O)c1cccc(NC(=O)Nc2cccc(C(=O)Nc3cc(C(=O)Nc4ccc(S(=O)(=O)O)c5cc(S(=O)(=O)O)cc(S(=O)(=O)O)c45)ccc3C)c2)c1 [SURAMIN] |
|  | 59 | 57.8 |  | 0 |  |  |  | O=C(Nc1cc(C(=O)Nc2ccc(S(=O)(=O)O)c3cc(S(=O)(=O)O)cc(S(=O)(=O)O)c23)ccc1Cl)Nc1cc(C(=O)Nc2ccc(S(=O)(=O)O)c3cc(S(=O)(=O)O)cc(S(=O)(=O)O)c23)ccc1Cl |
|  | 39.9 | 38.4 |  | 20.8 |  |  |  | CCc1ccc(C(=O)Nc2ccc(S(=O)(=O)O)c3cc(S(=O)(=O)O)cc(S(=O)(=O)O)c23)cc1NC(=O)Nc1cc(C(=O)Nc2ccc(S(=O)(=O)O)c3cc(S(=O)(=O)O)cc(S(=O)(=O)O)c23)ccc1CC |
| 7.12 | 92.2 | 23.2 | 59 | 44.9 |  |  |  | COc1ccc(C(=O)Nc2ccc(S(=O)(=O)O)c3cc(S(=O)(=O)O)cc(S(=O)(=O)O)c23)cc1NC(=O)c1cccc(NC(=O)Nc2cccc(C(=O)Nc3cc(C(=O)Nc4ccc(S(=O)(=O)O)c5cc(S(=O)(=O)O)cc(S(=O)(=O)O)c45)ccc3OC)c2)c1 |
|  | 71.6 | 47.5 | 1.9 | 44.3 |  |  | 5.62 | COCc1ccc(C(=O)Nc2ccc(S(=O)(=O)O)c3cc(S(=O)(=O)O)cc(S(=O)(=O)O)c23)cc1NC(=O)c1cccc(NC(=O)Nc2cccc(C(=O)Nc3cc(C(=O)Nc4ccc(S(=O)(=O)O)c5cc(S(=O)(=O)O)cc(S(=O)(=O)O)c45)ccc3COC)c2)c1 |
|  | 84.9 | 48.7 | 4.5 | 48.8 | 6.00 |  |  | CCc1ccc(C(=O)Nc2ccc(S(=O)(=O)O)c3cc(S(=O)(=O)O)cc(S(=O)(=O)O)c23)cc1NC(=O)c1cccc(NC(=O)Nc2cccc(C(=O)Nc3cc(C(=O)Nc4ccc(S(=O)(=O)O)c5cc(S(=O)(=O)O)cc(S(=O)(=O)O)c45)ccc3CC)c2)c1 |
|  | 83.1 | 45 | 10 | 31.1 | 6.35 |  |  | CC(C)c1ccc(C(=O)Nc2ccc(S(=O)(=O)O)c3cc(S(=O)(=O)O)cc(S(=O)(=O)O)c23)cc1NC(=O)c1cccc(NC(=O)Nc2cccc(C(=O)Nc3cc(C(=O)Nc4ccc(S(=O)(=O)O)c5cc(S(=O)(=O)O)cc(S(=O)(=O)O)c45)ccc3C(C)C)c2)c1 |
|  | 23.8 | 31.7 |  | 13 |  |  |  | COCc1ccc(C(=O)Nc2ccc(S(=O)(=O)O)c3cc(S(=O)(=O)O)cc(S(=O)(=O)O)c23)cc1NC(=O)Nc1cc(C(=O)Nc2ccc(S(=O)(=O)O)c3cc(S(=O)(=O)O)cc(S(=O)(=O)O)c23)ccc1COC |
|  | 23.2 | 28.7 |  | 14.2 |  |  |  | CC(C)c1ccc(C(=O)Nc2ccc(S(=O)(=O)O)c3cc(S(=O)(=O)O)cc(S(=O)(=O)O)c23)cc1NC(=O)Nc1cc(C(=O)Nc2ccc(S(=O)(=O)O)c3cc(S(=O)(=O)O)cc(S(=O)(=O)O)c23)ccc1C(C)C |
|  | 54.2 | 19.7 |  | 24 |  |  |  | O=C(Nc1cccc(C(=O)Nc2ccc(S(=O)(=O)O)c3cc(S(=O)(=O)O)cc(S(=O)(=O)O)c23)c1)Nc1cccc(C(=O)Nc2ccc(S(=O)(=O)O)c3cc(S(=O)(=O)O)cc(S(=O)(=O)O)c23)c1 |
|  | 86.6 | 0 | 0.6 | 28.4 | 5.12 |  |  | Cc1ccc(C(=O)Nc2ccc(S(=O)(=O)O)c3cc(S(=O)(=O)O)cc(S(=O)(=O)O)c23)cc1NC(=O)Nc1cc(C(=O)Nc2ccc(S(=O)(=O)O)c3cc(S(=O)(=O)O)cc(S(=O)(=O)O)c23)ccc1C |
|  | 35.9 | 34.2 |  | 0 |  |  |  | O=C(Nc1cc(C(=O)Nc2ccc(S(=O)(=O)O)c3cc(S(=O)(=O)O)cc(S(=O)(=O)O)c23)ccc1-c1ccccc1)Nc1cc(C(=O)Nc2ccc(S(=O)(=O)O)c3cc(S(=O)(=O)O)cc(S(=O)(=O)O)c23)ccc1-c1ccccc1 |
|  | 64.7 | 60 |  | 0 |  |  |  | O=C(Nc1cc(C(=O)Nc2ccc(S(=O)(=O)O)c3cc(S(=O)(=O)O)cc(S(=O)(=O)O)c23)ccc1F)Nc1cc(C(=O)Nc2ccc(S(=O)(=O)O)c3cc(S(=O)(=O)O)cc(S(=O)(=O)O)c23)ccc1F |
|  | 11.2 | 40 |  | 53.6 |  |  |  | COc1ccc(C(=O)Nc2ccc(S(=O)(=O)O)c3cc(S(=O)(=O)O)cc(S(=O)(=O)O)c23)cc1NC(=O)Nc1cc(C(=O)Nc2ccc(S(=O)(=O)O)c3cc(S(=O)(=O)O)cc(S(=O)(=O)O)c23)ccc1OC |
